PME-1 primary – PME-1 (human) inhibition | recombinant PME-1, FP-Rh probe fluorescence polarization | inhibition, % at 5.9 µM | actives 0.53% (n = 320,000) | AID 2130;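 active = inhibition above the campaign mean of all compounds plus 3 SD, cut at about 26% in these data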;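 also: competitive labeling of PME-1 active site by serine hydrolase directed probe; inhibitors block probe labeling so polarization falls and inhibition rises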
Target sequence (Q9Y570 whole entry, looked up): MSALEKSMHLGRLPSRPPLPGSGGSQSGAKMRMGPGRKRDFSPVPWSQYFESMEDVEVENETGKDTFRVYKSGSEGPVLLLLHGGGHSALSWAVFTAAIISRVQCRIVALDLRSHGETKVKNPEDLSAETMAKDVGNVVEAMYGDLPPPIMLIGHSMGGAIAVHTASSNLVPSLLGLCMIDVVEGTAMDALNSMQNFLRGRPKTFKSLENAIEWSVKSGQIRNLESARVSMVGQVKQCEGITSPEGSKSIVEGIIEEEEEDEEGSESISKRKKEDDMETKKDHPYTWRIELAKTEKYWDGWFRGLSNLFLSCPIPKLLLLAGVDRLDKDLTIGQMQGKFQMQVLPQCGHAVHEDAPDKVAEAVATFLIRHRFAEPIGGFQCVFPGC
LYPLA1 inh – LYPLA1 (human) inhibition in PME1 counter-screen; O75608; recombinant LYPLA1, FP-Rh probe fluorescence polarization; inhibition, % at 5.9 µM; actives 0.16% (n = 320,000); AID 2174;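 active = inhibition above the mean of all tested compounds plus 3 SD, set per campaign, cut at about 14% in these data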;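 also: inhibitors block serine hydrolase probe labeling of LYPLA1 so polarization falls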
RBBP9 inhibitor – human RBBP9 hydrolase inhibition | recombinant RBBP9, FP-Rh probe fluorescence polarization | inhibition, % at 7.94 µM | actives 0.2% (n = 220,000) | AID 1515;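 active = inhibition above the campaign mean of all tested compounds plus 3 SD, cut at about 14% in these data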
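Test system: recombinant human RBBP9; Timing: 30 min then 45 min, 25 °C; Detection: fluorescence polarization; Control set: RBBP9 with DMSO as uninhibited control, no-protein wells as full inhibition; Compound dosing: one concentration, 7.94 µM nominal, 0.794% DMSO; Probe or stimulus: FP-Rh activity-based probe, 375 nM before mixing.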
Fam108B counter – counter-screen for RBBP9 inhibitors: inhibitors of mouse Fam108B; recombinant Fam108B, FP-Rh probe fluorescence polarization; inhibition, % at 9.51 µM; actives 0.33% (n = 300,000); AID 1947;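 active = inhibition above the screen mean inhibition plus 3 SD, computed separately per campaign, cut at about 18% in these data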;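 also: inhibitors lower polarization as less probe binds the enzyme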
LYPLA2 counter – blocks human lysophospholipase 2, a PME1 counter-screen; O95372; recombinant LYPLA2, FP-Rh probe fluorescence polarization; inhibition, % at 5.9 µM; actives 0.38% (n = 320,000);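 active = inhibition above the screen-wide mean plus 3 SD, limit set per campaign, cut at about 26% in these data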
RBBP9 inh conf – confirmation of human RBBP9 inhibitors; shares compounds with RBBP9 inhibitor; recombinant RBBP9, FP-Rh probe fluorescence polarization; inhibition, % at 7.94 µM; actives 36% (n = 410);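 active = inhibition above the hit cutoff derived for the primary screen, cut at about 15% in these data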
Fam108b confirm – Fam108b (mouse) hydrolase inhibition, confirmation assay; recombinant Fam108b, FP-Rh probe fluorescence polarization; actives 44% (n = 930); inhibition, % at 9.51 µM; AID 1978; shares compounds with Fam108B counter;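 active = inhibition above a limit from the primary screen, the mean over all compounds plus 3 SD, cut at about 19% in these data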;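 also: inhibitors free the probe so polarization falls as inhibition rises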
Fam108b ABPP HTS – inhibits mouse Fam108b in gel-based ABPP; shares compounds with Fam108B counter; recombinant Fam108b, fluorophosphonate probe; inhibition, % at 20 µM; actives 44% (n = 260); AID 588649; in the data active = inhibition above about 40%
LYPLA1 confirm – counter-screen for PME1 inhibitors: confirmation of human LYPLA1 inhibitors. recombinant LYPLA1, FP-Rh probe fluorescence polarization. shares compounds with LYPLA1 inh. actives 69% (n = 480). AID 2233. inhibition, % at 5.9 µM;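 active = mean inhibition across replicates above the hit cutoff set in the primary screen, cut at about 15% in these data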;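 also: loss of FP-Rh probe labeling of LYPLA1 seen as lower polarization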
LYPLA2 confirm – counter-screen for PME1 inhibitors: confirmation of human LYPLA2 inhibitors; shares compounds with LYPLA2 counter; recombinant LYPLA2, FP-Rh probe fluorescence polarization; inhibition, % at 5.9 µM; actives 72% (n = 1,100); AID 2232;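 active = mean inhibition across replicates above the hit cutoff set in the primary screen, cut at about 26% in these data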;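 also: blocked labeling of the enzyme by serine hydrolase FP-Rh probe lowers polarization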
Large screens that a line does not name were inactive (follow-up assays come after a bar, where shown). Most compounds without a hit are left out; they make up all but 0.99% or so of the library.

Cc1cc(C)c(S(=O)(=O)Nc2cc(SCC(=O)O)c(O)c3ccccc23)cc1C	RBBP9 inhibitor 16, LYPLA2 counter 30 | RBBP9 inh conf 49 | LYPLA2 confirm inactive
CCN(CC)c1cccc(OC2=NS(=O)(=O)c3ccccc32)c1	LYPLA1 inh 15, RBBP9 inhibitor 19 | RBBP9 inh conf 16 | LYPLA1 confirm inactive
COc1ccccc1NC(=O)c1ccc(NC(=O)CN2C(=O)CN(C)C2=O)cc1	none
CCCCNc1c2c3c(cccc3n(C)c1=O)C(=O)c1ccccc1-2	PME-1 primary 75, LYPLA1 inh 42, RBBP9 inhibitor 24, Fam108B counter 45, LYPLA2 counter 54 | RBBP9 inh conf 30 | Fam108b confirm 49 | Fam108b ABPP HTS inactive | LYPLA1 confirm 39 | LYPLA2 confirm 37
Cc1ccsc1C=Nc1ccc(O)cc1	PME-1 primary 55, LYPLA1 inh 38, RBBP9 inhibitor 15, Fam108B counter 42, LYPLA2 counter 40 | RBBP9 inh conf inactive | Fam108b confirm inactive | LYPLA1 confirm inactive | LYPLA2 confirm inactive
COc1ccc(NC(=S)NNc2ccc(S(=O)(=O)Nc3ccccc3C(=O)O)cc2[N+](=O)[O-])cc1	PME-1 primary 50, RBBP9 inhibitor 22, Fam108B counter 52 | RBBP9 inh conf 15 | Fam108b confirm inactive
Cc1ccc(/C=C2\SC(=S)N(/N=C/c3cc([N+](=O)[O-])ccc3O)C2=O)o1	RBBP9 inhibitor 15, Fam108B counter 25 | RBBP9 inh conf 23 | Fam108b confirm 26
Cn1c(=O)c(-c2cc(Br)ccc2N)nc2ccccc21	none
COCCC(C(=O)Oc1c(C(C)(C)C)cc(C)cc1C(C)(C)C)c1ccccc1 (stereo not drawn)	none (no result: RBBP9 inhibitor, Fam108B counter)
Cc1ccc(SCC(=O)c2ccc(CC(=O)O)s2)cc1	none
C=CCOc1cccc(C(=O)N2CCC(CCC(=O)NC3CC3)CC2)c1	LYPLA1 inh 23 (no result: RBBP9 inhibitor) | LYPLA1 confirm inactive
Cn1c(=O)c(NCCc2ccccc2)c2c3c(cccc31)C(=O)c1ccccc1-2	PME-1 primary 191, LYPLA1 inh 148, RBBP9 inhibitor 109, Fam108B counter 156, LYPLA2 counter 174 | RBBP9 inh conf 144 | Fam108b confirm 178 | Fam108b ABPP HTS inactive | LYPLA1 confirm 130 | LYPLA2 confirm 170
c1ccc(-c2onc(-c3ccco3)c2-c2ccc3[nH]ccc3c2)cc1	none (no result: RBBP9 inhibitor)
Cc1nc2ccccc2nc(=O)c1NNc1ccccc1	none (no result: PME-1 primary, LYPLA1 inh, Fam108B counter, LYPLA2 counter)
CCOc1cccc(CNc2ccc(O)cc2)c1OCc1ccc(Cl)cc1	none
CCNc1ccc2noc3c2c1C(=O)c1ccccc1-3	PME-1 primary 111, LYPLA1 inh 108, RBBP9 inhibitor 28, Fam108B counter 115, LYPLA2 counter 118 | RBBP9 inh conf inactive | Fam108b confirm 149 | Fam108b ABPP HTS 95 | LYPLA1 confirm 108 | LYPLA2 confirm 112
COc1ccc(NC(=S)Nc2ccc3nc(C)c(C)nc3c2)cc1	none
O=C(COC(=O)/C=C/c1cccs1)Nc1nc(-c2cccc(Br)c2)cs1	PME-1 primary 44, RBBP9 inhibitor 17, Fam108B counter 21 | RBBP9 inh conf 27 | Fam108b confirm inactive
CCOC(=O)c1c([N+](=O)[O-])c(C)[nH]c(=O)c1C#N	none
CCCCOc1[nH]c2nc(-c3ccco3)n(Cc3ccco3)c(=N)c2c1C#N	RBBP9 inhibitor 18, Fam108B counter 20 | RBBP9 inh conf inactive | Fam108b confirm inactive
Cn1c(=O)c(NC2CCCCC2)c2c3c(cccc31)C(=O)c1ccccc1-2	none (no result: PME-1 primary, LYPLA1 inh, Fam108B counter, LYPLA2 counter)

Compound activity deposited in PubChem BioAssay by The Scripps Research Institute Molecular Screening Center.
